Tests used:
[1] = Oral bioavailability in cynomolgus monkey at 10 mg/kg; assay type: ADME, organism-based, Macaca fascicularis; conditions: in vivo
In short: (§1)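 Plasma PK after 1 mg/kg i.v. and 10 mg/kg p.o.; %F from both routes. Rat: male Sprague-Dawley, oral 0.5% methylcellulose suspension, i.v. 20% NMP/20% ethanol/60% PEG 200, n = 3. Dog oral: Tween 80 2.5 μL/mL + 0.5% MC suspension. Monkey oral: same Tween/MC suspension; i.v. 10% NMP/10% ethanol/10% PEG/70% PEG200-water premix.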

[2] = Oral bioavailability in Beagle dog at 10 mg/kg; assay type: ADME, organism-based, Canis lupus familiaris; conditions: Beagle, in vivo; in short: as §1
[3] = Half life in Sprague-Dawley rat at 10 mg/kg, po; assay type: ADME, organism-based; conditions: in vivo
In short: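 Half-life calculated from plasma profiles after oral dosing at 10 mg/kg. Rat: male Sprague-Dawley, 0.5% methylcellulose suspension, n = 3. Dog and cynomolgus monkey: Tween 80 (2.5 μL/mL) + 0.5 (w/v) MC suspension.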

[4] = Tmax in Beagle dog at 10 mg/kg, po; assay type: ADME, organism-based, Canis lupus familiaris; conditions: in vivo
In short: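 Tmax from oral 10 mg/kg dosing. Rat: male Sprague-Dawley, 0.5% MC suspension, n = 3. Guinea pig: 20% NMP + 0.5% MC suspension, n = 3. Dog and monkey: 2.5 μL/mL Tween 80 + 0.5% MC suspension.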

[5] = AUC (0 to 24 hrs) in cynomolgus monkey at 10 mg/kg, po; assay type: ADME, organism-based, Macaca fascicularis; design: time < 24 hr, dose 10 mg/kg, route oral; conditions: in vivo
In short: (§2)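 Single oral dose of 10 mg/kg. Cmax and AUC0-24 taken from the oral arm. Rat: male Sprague-Dawley, dosed in 0.5% methylcellulose suspension, mean ± SD (n = 3). Guinea pig: 20% NMP + 0.5% MC suspension, mean ± SD (n = 3). Dog and cynomolgus monkey: 2.5 μL/mL Tween 80 + 0.5 (w/v) MC suspension.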

[6] = AUC (0 to 24 hrs) in Beagle dog at 10 mg/kg, po; assay type: ADME, organism-based, Canis lupus familiaris; design: dose 10 mg/kg, time < 24 hr, route oral; conditions: Beagle, in vivo; in short: as §2
[7] = AUC (0 to 24 hrs) in Sprague-Dawley rat at 10 mg/kg, po; assay type: ADME, organism-based; design: dose 10 mg/kg, time < 24 hr, route oral; conditions: in vivo; in short: as §2
[8] = Oral bioavailability in Sprague-Dawley rat at 10 mg/kg; assay type: ADME, organism-based; conditions: in vivo; in short: as §1
[9] = Clearance in cynomolgus monkey at 1 mg/kg, iv; assay type: ADME, organism-based, Macaca fascicularis; conditions: in vivo
In short: (§3)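 Intravenous dose of 1 mg/kg; clearance and Vz derived from the i.v. arm. Rat (male Sprague-Dawley) vehicle 20% NMP + 20% ethanol + 60% PEG 200, mean ± SD (n = 3). Dog vehicle 20% NMP + 20% EtOH + 10% PG + 50% PEG 200:water (3:2). Monkey vehicle 10% NMP + 10% ethanol + 10% PEG + 70% PEG200:water (3:2).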

[10] = Clearance in Beagle dog at 1 mg/kg, iv; assay type: ADME, organism-based, Canis lupus familiaris; conditions: in vivo; in short: as §3
[11] = Protein binding in dog plasma at 10 uM after 5 hrs by equilibrium dialysis based LC-MS/MS analysis; assay type: ADME, cell-free, Canis lupus familiaris; conditions: read-out: PPB (converted)
In short: (§4)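 Equilibrium dialysis at 10 μM compound; result expressed as percent bound.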

[12] = Apparent passive permeability of the compound by PAMPA; assay type: ADME
In short: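 Passive permeability by PAMPA, using a 2% lecithin in dodecane membrane. Run in triplicate.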

[13] = Cmax in Dunkin-Hartley guinea pig at 10 mg/kg, po; assay type: ADME, organism-based, Cavia porcellus; design: dose 10 mg/kg, route oral; conditions: in vivo; in short: as §2
[14] = Cmax in Beagle dog at 10 mg/kg, po; assay type: ADME, organism-based, Canis lupus familiaris; design: dose 10 mg/kg, route oral; conditions: in vivo; in short: as §2
[15] = Ratio of drug uptake in brain to plasma of cynomolgus monkey at 10 mg/kg, po; assay type: ADME, organism-based, Macaca fascicularis; conditions: read-out: BPR
[16] = Protein binding in cynomolgus monkey plasma at 10 uM after 5 hrs by equilibrium dialysis based LC-MS/MS analysis; assay type: ADME, cell-free, Macaca fascicularis; conditions: read-out: PPB (converted); in short: as §4
[17] = Ratio of drug uptake in brain to plasma of Beagle dog at 10 mg/kg, po; assay type: ADME, organism-based, Canis lupus familiaris; conditions: read-out: BPR
[18] = target: Prostaglandin F synthase (Homo sapiens); assay: Inhibition of human PGF synthase assessed as decrease in PGF2alpha production
[19] = system: Canis familiaris; assay: Toxicity in Beagle dog assessed as emesis at 10 mg/kg, po; assay type: organism-based, Canis lupus familiaris; conditions: in vivo
[20] = system: Cavia porcellus; assay: Analgesic activity in Dunkin-Hartley guinea pig hyperalgesia pain model assessed as inhibition of LPS-induced hyperalgesia at 30 mg/kg, po administered 2 hrs prior to LPS challenge measured after 4.5 hrs relative to control; assay type: functional
In short: (§5)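 Guinea pigs received compound orally, once daily, at 10, 30 or 100 mg/kg, 2 h before LPS was injected into the plantar surface of the right paw. Saline-injected animals served as the comparison for thermal hyperalgesia. Plasma and brain drug levels taken 7 h after dosing, mean of n = 6–9 per group, from a single experiment.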

[21] = system: Cavia porcellus; assay: Analgesic activity in Dunkin-Hartley guinea pig hyperalgesia pain model assessed as inhibition of LPS-induced hyperalgesia at 100 mg/kg, po administered 2 hrs prior to LPS challenge measured after 4.5 hrs relative to control; assay type: functional; in short: as §5
[22] = Plasma concentration in Dunkin-Hartley guinea pig LPS-induced hyperalgesia pain model at 10 mg/kg, po administered 2 hrs prior to LPS challenge measured 7 hrs post dose; assay type: ADME, organism-based, Cavia porcellus
In short: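 Guinea pigs dosed orally at 10, 30 or 100 mg/kg 2 h before intraplantar LPS in the right hind paw; thermal hyperalgesia scored. Plasma (ng/mL) and brain (ng/g) levels taken 7 h post dose; brain/plasma ratio computed. Means of 6–9 animals per group, single experiment.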

[23] = Drug uptake in brain of Dunkin-Hartley guinea pig LPS-induced hyperalgesia pain model at 30 mg/kg, po administered 2 hrs prior to LPS challenge measured 7 hrs post dose; assay type: ADME, organism-based, Cavia porcellus; conditions: read-out: Drug uptake; in short: as §5
[24] = Drug uptake in brain of Dunkin-Hartley guinea pig LPS-induced hyperalgesia pain model at 10 mg/kg, po administered 2 hrs prior to LPS challenge measured 7 hrs post dose; assay type: ADME, organism-based, Cavia porcellus; conditions: read-out: Drug uptake; in short: as §5
[25] = Ratio of plasma concentration in Dunkin-Hartley guinea pig LPS-induced hyperalgesia pain model to IC50 for mPGES1 in guinea pig whole blood; assay type: ADME; conditions: in vivo
[26] = system: Cavia porcellus; assay: Analgesic activity in Dunkin-Hartley guinea pig MIA-induced osteoarthritic pain model assessed as reversal of incapacitance at 500 mg/kg, po administered on day 3 measured at 6 to 7 hrs relative to control; assay type: functional
In short: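 Day 0: monoiodoacetate injected into the right shoulder joint of guinea pigs; saline-injected animals as comparison. Day 3: compound given orally at 100, 250 or 500 mg/kg, and weight-bearing incapacitance on the injected forelimb measured. Plasma sampled at the PD time point, n = 6–8 per group, single experiment.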

[27] = Plasma concentration in Dunkin-Hartley guinea pig MIA-induced osteoarthritic pain model at 100 mg/kg, po measured 2 hrs post dose; assay type: ADME, organism-based, Cavia porcellus
In short: (§6)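 Intra-articular MIA into the right shoulder joint on day 0; oral dosing at 100, 250 or 500 mg/kg on day 3, incapacitance (forelimb weight bearing) measured. Plasma concentration sampled 2 h post dose. Means of 6–8 animals per group, single experiment.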

[28] = Plasma concentration in Dunkin-Hartley guinea pig MIA-induced osteoarthritic pain model at 250 mg/kg, po measured 2 hrs post dose; assay type: ADME, organism-based, Cavia porcellus; in short: as §6
[29] = Ratio of plasma concentration in Dunkin-Hartley guinea pig MIA-induced osteoarthritic pain model to IC50 for mPGES1 in guinea pig whole blood; assay type: ADME; conditions: in vivo
[30] = Ratio of plasma concentration in Dunkin-Hartley guinea pig MIA-induced osteoarthritic pain model to IC50 for mPGES1 in human whole blood; assay type: ADME; conditions: in vivo

Compound | bioavailability [1] | bioavailability [2] | half-life [3] | Tmax [4] | AUC(0-t) at 24 h [5] | AUC(0-t) at 24 h [6] | AUC(0-t) at 24 h [7] | bioavailability [8] | clearance [9] | clearance [10] | fraction unbound at 5 h, 10 µM [11] | Papp [12] | Cmax [13] | Cmax [14] | Kp [15] | fraction unbound at 5 h, 10 µM [16] | Kp [17] | IC50 [18] | other results
Cc1cccc(Cl)c1Nc1nc2cc(C(=O)Nc3cc(C(F)(F)F)ccc3F)c3c(c2[nH]1)CC(C)(C)O3 | 11% | 40% | 7 h | 8 h | 7510 ng·h/mL | 12900 ng·h/mL | 2580 ng·h/mL | 14% | 1.6 mL/min/kg | 3.5 mL/min/kg | 0.003 | 1.34 ×10⁻⁶ cm/s | 80 ng/mL | 843 ng/mL | 0.16 |  |  |  | 
CC1(C)Cc2c(c(C(=O)Nc3ccc(C(F)(F)F)cn3)cc3nc(Nc4c(Cl)cccc4Cl)[nH]c23)O1 | 21% |  | 2.7 h | 12 h | 3670 ng·h/mL |  | 4020 ng·h/mL | 43% | 8.5 mL/min/kg |  | 0.008 | 0.63 ×10⁻⁶ cm/s | 91 ng/mL | 336 ng/mL | 0.37 | 0.005 | 0.32 |  | 
Cn1c(Nc2c(F)cccc2Cl)nc2cc(C(=O)Nc3cccc(C(F)(F)F)c3)c3c(c21)CC(C)(C)O3 |  |  |  |  |  |  |  |  |  |  |  |  |  |  |  |  |  | 3180 nM | 
CC1(C)Cc2c(c(C(=O)Nc3cc(C(F)(F)F)ccc3F)cc3nc(Nc4c(F)cccc4Cl)[nH]c23)O1 |  |  |  |  |  |  |  |  |  |  |  | 0.62 ×10⁻⁶ cm/s |  |  |  |  |  | 2470 nM | 
CC1(C)Cc2c(c(C(=O)Nc3ccc(F)c(C(F)(F)F)c3)cc3nc(Nc4c(F)cccc4Cl)[nH]c23)O1 |  | 15% | 4 h | 12 h |  | 8240 ng·h/mL | 11000 ng·h/mL | 91% |  | 1.61 mL/min/kg | 0.009 | 0.33 ×10⁻⁶ cm/s | 361 ng/mL | 492 ng/mL | 0.32 | 0.0052 | 0.72 | 2320 nM | Activity [19]: Non-Toxic; inhibition in vivo at 30 mg/kg [20]: 44%; inhibition in vivo at 100 mg/kg [21]: 66%; concentration at 7 h [22]: 94 ng/mL; concentration at 7 h [23]: 87 ng/g; concentration at 7 h [24]: 96 ng/g; Ratio [25]: 2; Activity [26]: 83%; concentration at 2 h [27]: 678 ng/mL; concentration at 2 h [28]: 1510 ng/mL; Ratio [29]: 7; Ratio [30]: 17

From ChEMBL document CHEMBL4219124, “Alleviating CYP and hERG liabilities by structure optimization of dihydrofuran-fused tricyclic benzo[d]imidazole series - Potent, selective and orally efficacious microsomal prostaglandin E synthase-1 (mPGES-1) inhibitors: Part-2” (Bioorg Med Chem Lett, 2018)
